# Measurements reported in ChEMBL document CHEMBL5724801, “EUbOPEN Chemogenomics Library - Multiplex” (2024).
# “And” between values parts separate entries of the source, which are not always exact repeats. Identical values can stand only once.
# Tested on: U2OS
# Test: Multiplex assay against U2OS
# Format: toxicity, cell-based
# Details: human
# Method in brief: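 Hoechst33342, BioTracker Green Microtubule Cytoskeleton Dye, MitoTracker Red and Annexin V Alexa Fluor 680 were added to live cells at seeding, and imaging on a CQ1 microscope at 37°C and 5% CO2 followed compound addition. Gating by CellPathfinder machine learning separated cells into Hoechst high-intensity objects or normal cells, then normal cells into healthy, pyknosed or fragmented nuclei, then pyknosed cells into mitotic or apoptotic. Per cents of healthy-nucleus cells are reported for the tubulin, mitochondrial-mass and membrane-permeability phenotypes.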
# [1] = 12 h, 1 µM, compound concentration 1 uM
# [2] = 12 h, 10 µM, compound concentration 10 uM
# [3] = 24 h, 1 µM, compound concentration 1 uM
# [4] = 24 h, 10 µM, compound concentration 10 uM
# [5] = 48 h, 1 µM, compound concentration 1 uM
# [6] = 48 h, 10 µM, compound concentration 10 uM
structure (smiles),measurement,setting,value
Cc1ccc(-c2c(C(=O)CF)n(CCCO)c3ncnc(N)c23)cc1,Population Apoptotic (%),[1],36.11% and 57.14%
same,Population Fragmented Nuclei (%),[1],2.07% and 1.92%
same,Population Healthy Nuclei (%),[1],88.63% and 84.62%
same,Population Hoechst High Intensity Objects (%),[1],0%
same,Population Membrane Permeable-Phenotype (%),[1],0.29% and 2.27%
same,Population Mitochondria Different-Phenotype (%),[1],0% and 2.27%
same,Population Mitotic Cells (%),[1],63.89% and 42.86%
same,Population Normal (%),[1],100%
same,Population Pyknosed Nuclei (%),[1],9.3% and 13.46%
same,Population Tubulin-Different-Phenotype (%),[1],0.29% and 0%
same,Population Apoptotic (%),[2],50% and 52.94%
same,Population Fragmented Nuclei (%),[2],1.91% and 5.78%
same,Population Healthy Nuclei (%),[2],88.83% and 84.39%
same,Population Hoechst High Intensity Objects (%),[2],0%
same,Population Membrane Permeable-Phenotype (%),[2],0.61% and 4.11%
same,Population Mitochondria Different-Phenotype (%),[2],0% and 3.42%
same,Population Mitotic Cells (%),[2],50% and 47.06%
same,Population Normal (%),[2],100%
same,Population Pyknosed Nuclei (%),[2],9.26% and 9.83%
same,Population Tubulin-Different-Phenotype (%),[2],0.61% and 0%
same,Total Cell Count,[2],367 and 173
same,Population Apoptotic (%),[3],47.37% and 40%
same,Population Fragmented Nuclei (%),[3],1.55% and 4.48%
same,Population Healthy Nuclei (%),[3],91.09% and 84.33%
same,Population Hoechst High Intensity Objects (%),[3],0%
same,Population Membrane Permeable-Phenotype (%),[3],0.43% and 3.54%
same,Population Mitochondria Different-Phenotype (%),[3],0% and 2.65%
same,Population Mitotic Cells (%),[3],52.63% and 60%
same,Population Normal (%),[3],100%
same,Population Pyknosed Nuclei (%),[3],7.36% and 11.19%
same,Population Tubulin-Different-Phenotype (%),[3],0.21% and 0.88%
same,Population Apoptotic (%),[4],54.05% and 43.48%
same,Population Fragmented Nuclei (%),[4],2.71% and 3.7%
same,Population Healthy Nuclei (%),[4],89.58% and 86.83%
same,Population Hoechst High Intensity Objects (%),[4],0%
same,Population Membrane Permeable-Phenotype (%),[4],0.93% and 5.21%
same,Population Mitochondria Different-Phenotype (%),[4],0% and 4.27%
same,Population Mitotic Cells (%),[4],45.95% and 56.52%
same,Population Normal (%),[4],100%
same,Population Pyknosed Nuclei (%),[4],7.71% and 9.47%
same,Population Tubulin-Different-Phenotype (%),[4],1.4% and 0.47%
same,Total Cell Count,[4],480 and 243
same,Population Apoptotic (%),[5],33.82% and 20%
same,Population Fragmented Nuclei (%),[5],3.18% and 5%
same,Population Healthy Nuclei (%),[5],89.85% and 81.36%
same,Population Hoechst High Intensity Objects (%),[5],0%
same,Population Membrane Permeable-Phenotype (%),[5],1.26% and 1.12%
same,Population Mitochondria Different-Phenotype (%),[5],0% and 2.23%
same,Population Mitotic Cells (%),[5],66.18% and 80%
same,Population Normal (%),[5],100%
same,Population Pyknosed Nuclei (%),[5],6.97% and 13.64%
same,Population Tubulin-Different-Phenotype (%),[5],0.34% and 0.56%
same,Population Apoptotic (%),[6],49.33% and 48.98%
same,Population Fragmented Nuclei (%),[6],2.94% and 2.66%
same,Population Healthy Nuclei (%),[6],89.18% and 85.47%
same,Population Hoechst High Intensity Objects (%),[6],0%
same,Population Membrane Permeable-Phenotype (%),[6],0.94% and 1.13%
same,Population Mitochondria Different-Phenotype (%),[6],0% and 1.42%
same,Population Mitotic Cells (%),[6],50.67% and 51.02%
same,Population Normal (%),[6],100%
same,Population Pyknosed Nuclei (%),[6],7.88% and 11.86%
same,Population Tubulin-Different-Phenotype (%),[6],1.06% and 0.57%
same,Total Cell Count,[6],952 and 413
Cc1c(-c2cc(-c3ccccc3Cl)no2)cnn1C1CCNCC1.Cl,Population Apoptotic (%),[1],35.85% and 50%
same,Population Fragmented Nuclei (%),[1],2.99% and 1.04%
same,Population Healthy Nuclei (%),[1],85.68% and 82.29%
same,Population Hoechst High Intensity Objects (%),[1],0%
same,Population Membrane Permeable-Phenotype (%),[1],0.5% and 3.8%
same,Population Mitochondria Different-Phenotype (%),[1],0% and 8.86%
same,Population Mitotic Cells (%),[1],64.15% and 50%
same,Population Normal (%),[1],100%
same,Population Pyknosed Nuclei (%),[1],11.32% and 16.67%
same,Population Tubulin-Different-Phenotype (%),[1],1.5% and 1.9%
same,Total Cell Count,[1],468 and 192
same,Population Apoptotic (%),[2],35.61% and 27.88%
same,Population Fragmented Nuclei (%),[2],0.94% and 2.96%
same,Population Healthy Nuclei (%),[2],57.68% and 20%
same,Population Hoechst High Intensity Objects (%),[2],0%
same,Population Membrane Permeable-Phenotype (%),[2],28.26% and 22.22%
same,Population Mitotic Cells (%),[2],64.39% and 72.12%
same,Population Normal (%),[2],100%
same,Population Pyknosed Nuclei (%),[2],41.38% and 77.04%
same,Population Tubulin-Different-Phenotype (%),[2],85.87% and 88.89%
same,Total Cell Count,[2],319 and 135
same,Population Apoptotic (%),[3],37.5% and 39.02%
same,Population Fragmented Nuclei (%),[3],2.05% and 3.23%
same,Population Healthy Nuclei (%),[3],87.85% and 80.24%
same,Population Hoechst High Intensity Objects (%),[3],0%
same,Population Membrane Permeable-Phenotype (%),[3],0.18% and 2.01%
same,Population Mitochondria Different-Phenotype (%),[3],0.18% and 7.54%
same,Population Mitotic Cells (%),[3],62.5% and 60.98%
same,Population Normal (%),[3],100%
same,Population Pyknosed Nuclei (%),[3],10.09% and 16.53%
same,Population Tubulin-Different-Phenotype (%),[3],1.08% and 1.51%
same,Total Cell Count,[3],634 and 248
same,Population Apoptotic (%),[4],38.83% and 47.71%
same,Population Fragmented Nuclei (%),[4],2.56% and 6.16%
same,Population Healthy Nuclei (%),[4],49.23% and 19.18%
same,Population Hoechst High Intensity Objects (%),[4],0% and 0.68%
same,Population Membrane Permeable-Phenotype (%),[4],21.88% and 17.86%
same,Population Mitotic Cells (%),[4],61.17% and 52.29%
same,Population Normal (%),[4],100% and 99.32%
same,Population Pyknosed Nuclei (%),[4],48.21% and 74.66%
same,Population Tubulin-Different-Phenotype (%),[4],79.17% and 60.71%
same,Total Cell Count,[4],390 and 147
same,Population Apoptotic (%),[5],42.02% and 57.78%
same,Population Fragmented Nuclei (%),[5],2.39% and 2.74%
same,Population Healthy Nuclei (%),[5],86.66% and 84.93%
same,Population Hoechst High Intensity Objects (%),[5],0%
same,Population Membrane Permeable-Phenotype (%),[5],1.59% and 2.58%
same,Population Mitochondria Different-Phenotype (%),[5],0.11% and 7.74%
same,Population Mitotic Cells (%),[5],57.98% and 42.22%
same,Population Normal (%),[5],100%
same,Population Pyknosed Nuclei (%),[5],10.95% and 12.33%
same,Population Tubulin-Different-Phenotype (%),[5],2.23% and 3.55%
same,Total Cell Count,[5],1087 and 365
same,Population Apoptotic (%),[6],59.43% and 95.93%
same,Population Fragmented Nuclei (%),[6],1.36% and 2.17%
same,Population Hoechst High Intensity Objects (%),[6],0.68% and 0%
same,Population Normal (%),[6],99.32% and 100%
same,Population Pyknosed Nuclei (%),[6],55.33% and 89.13%
same,Population Tubulin-Different-Phenotype (%),[6],49.21% and 50%
